{"data": "Experimental data pooled from the literature", "effect on": "cell growth or viability", "note": "Lines come from different studies, so protocols differ."}
{"SMILES": "Cc1ncnc2c1c(SC(F)(F)F)cn2[C@@H]1O[C@H](CO)[C@@H](O)[C@H]1O", "cell line": "MRC-5 SV2", "assay": "resazurin", "conditions": "72 h", "CC50": "36.8 µM"}
{"SMILES": "O=C(N[C@@H](Cc1ccccc1)C(=O)c1ncc(-c2ccccc2)s1)[C@H](Cc1ccccc1)NC(=O)N1CCOCC1", "cell line": "MRC-5 SV2", "CC50": "> 64 µM"}
{"SMILES": "Cc1ccc(C(=O)Nc2ccc(S(=O)(=O)O)c3cc(S(=O)(=O)O)cc(S(=O)(=O)O)c23)cc1NC(=O)c1cccc(NC(=O)Nc2cccc(C(=O)Nc3cc(C(=O)Nc4ccc(S(=O)(=O)O)c5cc(S(=O)(=O)O)cc(S(=O)(=O)O)c45)ccc3C)c2)c1", "cell line": "MRC-5 SV2", "assay": "resazurin", "conditions": "72 h", "CC50": "> 64 µM"}
{"SMILES": "CCOC(=O)c1cn(CC(c2cn(C)c3ccc(C)cc23)c2cn(C)c3ccc(C)cc23)c(C)c1C(=O)OC", "cell line": "HaCaT", "assay": "MTS", "conditions": "24 h", "CC50": "> 20 µM"}
{"SMILES": "Cc1cn([C@H]2C[C@H](N=[N+]=[N-])[C@@H](CO)O2)c(=O)[nH]c1=O", "cell line": "CEM-GFP", "assay": "MTT", "conditions": "48 h", "CC50": "> 200 µg/mL"}
{"SMILES": "CCCCCCCCCCCCCCCCOP(=O)([O-])OCC[N+](C)(C)C", "cell line": "HaCaT", "assay": "MTS", "conditions": "24 h", "CC50": "> 20 µM"}
{"SMILES": "C[C@@H]1O[C@@H](OC[C@H]2O[C@@H](Oc3c(-c4ccc(O)c(O)c4)oc4cc(O)cc(O)c4c3=O)[C@H](O)[C@@H](O)[C@@H]2O)[C@H](O)[C@H](O)[C@H]1O", "cell line": "CEM-GFP", "assay": "MTT", "conditions": "48 h", "CC50": "> 250 µg/mL"}
{"SMILES": "O=C(N[C@@H](Cc1ccccc1)C(=O)c1cn(COCc2ccccc2)nn1)[C@H](Cc1ccccc1)NC(=O)N1CCOCC1", "cell line": "MRC-5 SV2", "CC50": "> 64 µM"}
{"SMILES": "N=C(N)c1ccc(/N=N/Nc2ccc(C(=N)N)cc2)cc1", "cell line": "MRC-5 SV2", "assay": "resazurin", "conditions": "72 h", "CC50": "> 64 µM"}
{"SMILES": "O=C(N[C@@H](Cc1ccccc1)C(=O)c1ncc(-c2ccccc2)o1)[C@H](Cc1ccccc1)NC(=O)N1CCOCC1", "cell line": "MRC-5 SV2", "CC50": "> 64 µM"}
{"SMILES": "COC(=O)c1c(C)ncn1CC(c1c[nH]c2ccccc12)c1c[nH]c2ccccc12", "cell line": "HaCaT", "assay": "MTS", "conditions": "24 h", "CC50": "> 20 µM"}
